In PMC4570851 (Bioorganic & medicinal chemistry letters, 2012):
Where no end group is shown, it is not given here. [ ]: non-standard residue; d: D form.

Target: T1, sPLA2-IIA-integrin αvβ3 interaction (Homo sapiens, UniProt P14555)
T1 sequence (P14555 21-144): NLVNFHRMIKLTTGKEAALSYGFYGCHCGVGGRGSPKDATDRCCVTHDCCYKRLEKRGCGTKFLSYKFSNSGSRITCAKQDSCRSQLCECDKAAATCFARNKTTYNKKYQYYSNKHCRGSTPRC
Assay: cell adhesion inhibition assay: αvβ3-K562 cells on immobilized sPLA2-IIA
Assay type: cell-based
Details: for inhibition of the sPLA2-IIA-integrin interaction (in words): αvβ3-K562 cell adhesion to immobilized sPLA2-IIA; for Max. Inhibition / IC50: αvβ3-K562 cells, immobilized sPLA2-IIA, means ± S.E. (n=3); for Max. Inhibition: adhesion without inhibitors as 100%, adhesion to BSA only as 0%; for IC50: compounds 10 to 500 μM, 30 min, cells 1 h at 37 °C
How it was run: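 Wells coated with sPLA2-IIA and blocked with BSA, then preincubated 30 min with test compound (10 to 500 μM). K562 erythroleukemia cells transfected to overexpress integrin αvβ3 were added for 1 h at 37 °C. Bound cells were quantified by phosphatase assay. IC50 and maximum inhibition came from dose-response data, with no-inhibitor adhesion as 100% and BSA-only as 0%. n=3.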

Row | inhibition of the sPLA2-IIA-integrin interaction (in words) | IC50 [µM] | Compound | Max. Inhibition
1 | not inhibitory | – | Gly-Arg*-Gly-Asp*-Asp*-Asp* [Cmpd21-6] | N/A (N/A, “not active’ (<30% inhibition))
2 | – | 20 ± 1.3 | R-Ala-Trp-Asp*-Ile (AW[dD]I-NH2; not fully specified (N-terminus)) [Cmpd8] | –
3 | – | 155 ± 3.8 | R-Gly-Arg*-Gly-Asp* (G[dR]G[dD]-NH2; not fully specified (N-terminus)) [Cmpd21-4] | –
4 | – | 71 ± 18 | R-Gly-Arg*-Gly-Asp*-Asp*-Asp* (G[dR]G[dD][dD][dD]-NH2; not fully specified (N-terminus)) [Cmpd21] | –

Second part, the compound before the results:

Row | Compound | inhibition of the sPLA2-IIA-integrin interaction (in words) | IC50 [µM] | Max. Inhibition
5 | Cc1nc(NC(=O)c2ccccc2)sc1-c1cc(C(=O)O)[nH]n1 [Cmpd8-1, R-OH] | not inhibitory | – | N/A (N/A, “not active’ (<30% inhibition))
6 | Cc1nc(NC(=O)c2ccccc2)sc1-c1cc(C(=O)N[C@@H](C)C(=O)O)[nH]n1 [Cmpd8-2, R-Ala] | – | – | N/A (N/A, “not active’ (<30% inhibition))
7 | Cc1nc(NC(=O)c2ccccc2)sc1-c1cc(C(=O)NCC(=O)O)[nH]n1 [Cmpd21-1, R-Gly] | active | – | –
8 | Ala-Trp-Asp*-Ile [Cmpd8-5] | not inhibitory | – | N/A (N/A, “not active’ (<30% inhibition))
